SMILES strings stand for the structures. A value given as a limit tells only on which side of the number the result lay.

Data set [1] is described as follows: Clearance in Sprague-Dawley rat at 1 mg/kg, iv after 4 hrs. The class given is ADME, organism-based. The following applies: in vivo. Put shortly:
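Male Sprague-Dawley rats given 1 mpk IV in PEG400/ethanol (90:10); blood sampled at 5 and 30 min and 1, 2 and 4 h post-dose; clearance from plasma profile.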

Data set [2] in a line: Aqueous solubility of the compound. The class given is physicochemical. In outline: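 Aqueous solubility measured at pH 2.3, 6.1, 7.3 and 8.5, in µg/mL.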
Data set [3] concerns the target Human immunodeficiency virus type 1 integrase (Human immunodeficiency virus 1, UniProt Q7ZJM1). Put plainly: Inhibition of HIV1 integrase strand transfer activity.

Sequence of Human immunodeficiency virus type 1 integrase (Q7ZJM1 whole entry): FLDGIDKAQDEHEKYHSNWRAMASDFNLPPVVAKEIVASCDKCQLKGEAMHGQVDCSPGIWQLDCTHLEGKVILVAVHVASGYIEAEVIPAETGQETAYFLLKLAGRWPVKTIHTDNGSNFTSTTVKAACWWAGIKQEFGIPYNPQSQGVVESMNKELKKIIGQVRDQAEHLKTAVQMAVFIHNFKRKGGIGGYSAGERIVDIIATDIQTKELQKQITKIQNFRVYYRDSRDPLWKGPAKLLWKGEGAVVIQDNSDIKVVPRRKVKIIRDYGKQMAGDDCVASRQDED

`CS(=O)(=O)c1cc(F)ccc1CNC(=O)c1nc2n(c(=O)c1O)CCCC21CCCC1` gave a clearance in data set [1] of 46 mL/min/kg. Also, in data set [2], the solubility is ≤ 5 µg/mL. In addition, the midpoint of inhibition in data set [3], the IC50, lay at 4 nM.
For `Cc1cc(CNC(=O)c2nc3n(c(=O)c2O)CCOC3(C)C)ccc1F`, the clearance in data set [1] stood at 11 mL/min/kg. Also, in data set [3], the midpoint of inhibition, the IC50, lay at 3 nM.
Molecule `CC1(C)OCCn2c1nc(C(=O)NCc1ccc(F)cc1Cl)c(O)c2=O` returned a 50% inhibitory concentration (IC50) in data set [3] of 10 nM.
In data set [1], `CC1(C)OCCn2c1nc(C(=O)NCc1ccc(F)cc1N1CCCCS1(=O)=O)c(O)c2=O` yielded a clearance of 38 mL/min/kg. In data set [3], the half-maximal inhibitory concentration (IC50) stood at 9 nM.
For `CC1(C)OCCn2c1nc(C(=O)NCc1ccc(F)c(Cl)c1)c(O)c2=O`, half-maximal inhibition in data set [3] (IC50) was put at 3 nM.
In turn, `CNC(=O)c1cc(F)ccc1CNC(=O)c1nc2n(c(=O)c1O)CCOC2(C)C` had a clearance in data set [1] of 22 mL/min/kg. This molecule yielded a concentration for half-maximal inhibition (IC50) in data set [3] of 11 nM.
Regarding `Cc1cc(F)ccc1CNC(=O)c1nc2n(c(=O)c1O)CCOC2(C)C`, the IC50 in data set [3] worked out at 2 nM.
Take `O=C(NCc1ccc(F)cc1S(=O)(=O)N1CCOCC1)c1nc2n(c(=O)c1O)CCCC21CCCC1`: the solubility in data set [2] was ≤ 5 µg/mL. Moreover, in data set [3], half-maximal inhibition (IC50) was put at 11 nM.

These data come from ChEMBL document CHEMBL4118197, “The discovery and preclinical evaluation of BMS-707035, a potent HIV-1 integrase strand transfer inhibitor” (Bioorg Med Chem Lett, 2018).
